Experimental data taken from ChEMBL document CHEMBL1155794, “Novel N1-substituted 1,3-dihydro-2H-benzimidazol-2-ones as potent non-nucleoside reverse transcriptase inhibitors” (Bioorg Med Chem, 2008).

How the values were obtained:
[1] = Cytotoxicity against human MT4 cells; assay type: cell-based
Method in brief: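 MT-4 cell viability measured after exposure to compound dilutions; CC50 taken as concentration lowering viability by 50%.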

[2] = Selectivity index, ratio of CC50 for human MT4 cells to EC50 for HIV1 3B; assay type: toxicity, cell-based; settings: read-out: Ratio CC50/EC50
[3] = target: Human immunodeficiency virus type 1 reverse transcriptase (Human immunodeficiency virus 1, UniProt Q72547); experiment: Inhibition of HIV1 reverse transcriptase RNA-dependent DNA polymerase activity assessed as incorporation of radioactive dTTP into poly(rA)/oligo(DT)
[4] = tested on: Human immunodeficiency virus 1; experiment: Antiviral activity against HIV1 3B in human MT4 cells assessed as virus-induced cytopathogenicity after 5 days; assay type: functional, organism-based; settings: Human immunodeficiency virus 1, 3B, MT4, 120 h
Method in brief: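 MT-4 cells infected and treated with serial dilutions, incubated at 37 °C for 5 days; viable cell count determined; EC50 = concentration reducing virus-induced cytopathicity by 50%.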

O=c1[nH]c2ccc(Cl)cc2n1Cc1c(F)cccc1F
CC50 [1]: > 424000 nM
selectivity ratio [2]: > 1890

O=c1[nH]c2ccc(C(F)(F)F)cc2n1Cc1c(F)cccc1F
IC50 [3]: 17 nM
EC50 [4]: 5500 nM
CC50 [1]: > 424000 nM
selectivity ratio [2]: > 77

Cc1cc(C)cc(Cn2c(=O)[nH]c3ccc(C(F)(F)F)cc32)c1
IC50 [3]: 280 nM
EC50 [4]: 425 nM
CC50 [1]: 37400 nM
selectivity ratio [2]: 88

O=c1[nH]c2ccc(Cl)cc2n1S(=O)(=O)c1c(F)cccc1F
IC50 [3]: 30000 nM
EC50 [4]: 1570 nM
CC50 [1]: 194000 nM
selectivity ratio [2]: 124

Cc1ccnc2c1NC(=O)c1cccnc1N2C1CC1 [NEVIRAPINE]
CC50 [1]: > 15000 nM

CC(=O)n1c(=O)n(Cc2cc(C)cc(C)c2)c2cc(Cl)ccc21
IC50 [3]: > 100000 nM
EC50 [4]: 11.7 nM
CC50 [1]: 7180 nM
selectivity ratio [2]: 614

Fc1cccc(F)c1Cn1c(=S)[nH]c2ccc(Cl)cc21
EC50 [4]: 740 nM
CC50 [1]: 5950 nM
selectivity ratio [2]: 8

O=c1[nH]c2cc(F)c(Cl)cc2n1Cc1c(F)cccc1F
IC50 [3]: 140 nM
EC50 [4]: 29000 nM
CC50 [1]: 267000 nM
selectivity ratio [2]: 9

O=c1[nH]c2cc(F)c(Cl)cc2n1Cc1cc(F)cc(F)c1
IC50 [3]: 3 nM
EC50 [4]: > 33900 nM
CC50 [1]: > 400000 nM

Cc1cc(C)cc(S(=O)(=O)n2c(=O)[nH]c3ccc(Cl)cc32)c1
selectivity ratio [2]: 17800

Cc1ccc2[nH]c(=O)n(S(=O)(=O)c3cc(F)cc(F)c3)c2c1
IC50 [3]: 200 nM
EC50 [4]: 65 nM
CC50 [1]: 23400 nM
selectivity ratio [2]: 360

O=c1[nH]c2ccc(Cl)cc2n1Cc1cc(F)cc(F)c1
IC50 [3]: 100 nM
EC50 [4]: 289 nM
CC50 [1]: > 424000 nM
selectivity ratio [2]: > 1470

Cc1cc(C)cc(Cn2c(=O)[nH]c3ccc(Cl)cc32)c1
selectivity ratio [2]: 281

CC(=O)n1c(=O)n(Cc2c(F)cccc2F)c2cc(Cl)ccc21
IC50 [3]: > 100000 nM
EC50 [4]: 534 nM
CC50 [1]: 102000 nM
selectivity ratio [2]: 190

Cc1cc(C)cc(S(=O)(=O)n2c(=O)[nH]c3ccc(C)cc32)c1
IC50 [3]: 100 nM
EC50 [4]: 6.3 nM
CC50 [1]: > 308000 nM
selectivity ratio [2]: > 48900

Cc1cc(C)cc(Cn2c(=O)[nH]c3cc(F)c(Cl)cc32)c1
IC50 [3]: > 100000 nM
EC50 [4]: 938 nM
CC50 [1]: > 410000 nM
selectivity ratio [2]: > 438

Cc1cc(C)cc(Cn2c(=O)[nH]c3ccc(C)cc32)c1
IC50 [3]: 76900 nM
EC50 [4]: 75 nM
CC50 [1]: 856 nM
selectivity ratio [2]: 11

Cc1cc(C)cc(Cn2c(=S)[nH]c3ccc(Cl)cc32)c1
IC50 [3]: 46 nM
EC50 [4]: 76 nM
CC50 [1]: 305 nM
selectivity ratio [2]: 4

Cc1ccc2[nH]c(=O)n(Cc3cc(F)cc(F)c3)c2c1
IC50 [3]: > 400000 nM
EC50 [4]: > 73000 nM
CC50 [1]: 73000 nM
selectivity ratio [2]: < 1

O=c1[nH]c2ccc(Cl)cc2n1S(=O)(=O)c1cc(F)cc(F)c1
IC50 [3]: 100 nM
EC50 [4]: 69 nM
CC50 [1]: 202000 nM
selectivity ratio [2]: 2930

O=C1Nc2ccc(Cl)cc2[C@@](C#CC2CC2)(C(F)(F)F)O1 [EFAVIRENZ]
CC50 [1]: > 6000 nM

Cc1ccc2[nH]c(=O)n(S(=O)(=O)c3c(F)cccc3F)c2c1
IC50 [3]: 1300 nM
EC50 [4]: 195 nM
CC50 [1]: 2220 nM
selectivity ratio [2]: 11

Fc1cc(F)cc(Cn2c(=S)[nH]c3ccc(Cl)cc32)c1
IC50 [3]: 160 nM
EC50 [4]: > 737 nM
CC50 [1]: 1200 nM
selectivity ratio [2]: 2

Cc1cc(C)cc(S(=O)(=O)n2c(=O)[nH]c3cc(F)c(Cl)cc32)c1
IC50 [3]: 158 nM
EC50 [4]: 450 nM
CC50 [1]: 140000 nM
selectivity ratio [2]: 310

Cc1ccc2[nH]c(=O)n(Cc3c(F)cccc3F)c2c1
IC50 [3]: > 100000 nM
EC50 [4]: 18600 nM
CC50 [1]: 236000 nM
selectivity ratio [2]: 13

CC(=O)n1c(=O)n(Cc2cc(F)cc(F)c2)c2cc(Cl)ccc21
IC50 [3]: 38500 nM
EC50 [4]: 1660 nM
CC50 [1]: 40400 nM
selectivity ratio [2]: 24
